Reference: ChEMBL document CHEMBL1151481, “Cytotoxic polyprenylated xanthones from the resin of Garcinia hanburyi” (J Nat Prod, 2009)
pIC50: −log10 of the molar value.

Test system: HeLa
Assay: Cytotoxicity against human HeLa cells after […] by MTT assay
Type: functional, cell-based
How it was run: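 MTT read-out on HeLa cells, with an adriamycin positive control. Each determination was run in triplicate and reported as mean ± SEM. The 50% inhibitory concentration was obtained by interpolating concentration–inhibition curves.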

| SMILES | pIC50 (Homo sapiens, HeLa) | pIC50 (hela) |
| --- | --- | --- |
| CO[C@]12C=C3C(=O)c4c(O)c5c(c(CC=C(C)C)c4O[C@@]34[C@@H](C1)C(C)(C)O[C@@]4(C/C=C(/C)C(=O)O)C2=O)O[C@@](C)(CCC=C(C)C)C=C5 | 6.07 |  |
| CC(C)=CCC/C(C)=C/Cc1c(O)c(CC=C(C)C)c2c(c1O)C(=O)C1C(O)[C@@H]3C[C@H]4C(C)(C)O[C@@](C/C=C(/C)C(=O)O)(C3=O)[C@@]14O2 (stereo partly specified) | 5.29 |  |
| CC(C)=CCC/C(C)=C/Cc1c(O)c2c(c3c1O[C@@H](C(C)(C)O)C3)O[C@]13C(=C[C@@H]4C[C@H]1C(C)(C)O[C@@]3(C/C=C(/C)C(=O)O)C4=O)C2=O [GAMBOGENIFIC ACID] | 5.75 |  |
| COc1cccc2c1C(=O)c1c(O)c3c(c(O)c1C2=O)C[C@@](O)(C(=O)CO)C[C@@H]3O[C@H]1C[C@H](N)[C@H](O)[C@H](C)O1 [DOXORUBICIN] | 6.39 |  |
| CC(C)=CCc1c2c(c(O)c3c1O[C@]14C(C3=O)[C@@H](O)[C@@H]3C[C@H]1C(C)(C)O[C@@]4(C/C=C(/C)C(=O)O)C3=O)C=CC(C)(C)O2 (stereo partly specified) | 5.77 |  |
| C=C(C)C1CCC2(C)CC1c1c(O)c3c(c(CC=C(C)C)c1O2)O[C@]12C(=C[C@]4(OC)C[C@H]1C(C)(C)O[C@@]2(C/C=C(/C)C(=O)O)C4=O)C3=O (stereo partly specified) | 6.04 |  |
| COC(=O)/C(C)=C\C[C@@]12OC(C)(C)[C@@H]3C[C@@H](CC4C(=O)c5c(O)c6c(c(CC=C(C)C)c5O[C@]431)OC(C)(C)C=C6)C2=O (stereo partly specified) | 3.95 |  |
| CC(C)=CCc1c2c(c(O)c3c1O[C@]14C(=C[C@@H]5C[C@H]1C(C)(C)O[C@@]4(C/C=C(/C)C(=O)O)C5=O)C3=O)C=CC(C)(CC/C=C/C(C)(C)O)O2 (stereo partly specified) [OXYGAMBOGIC ACID] | 5.72 |  |
| CC(C)=CCc1c2c(c(O)c3c1OC(C)(C)C1CCC(C)=CC31)C(=O)C1=C[C@@H]3C[C@H]4C(C)(C)O[C@@](C/C=C(/C)C(=O)O)(C3=O)[C@@]14O2 (stereo partly specified) [GAMBOGEFIC ACID] | 6.25 |  |
| CC(C)=CCCC1(C)C=Cc2c(O)c3c(c(CC=C(C)C)c2O1)O[C@]12C(C3=O)C(O)[C@@H]3C[C@H]1C(C)(C)O[C@@]2(C/C=C(/C)C(=O)O)C3=O (stereo in doubt; 13) | 6.19 |  |
| CC(C)=CCCC1(C)C=Cc2c(O)c3c(c(CC=C(C)C)c2O1)O[C@]12C(C3=O)C(O)[C@@H]3C[C@H]1C(C)(C)O[C@@]2(C/C=C(/C)C(=O)O)C3=O (stereo in doubt; 14) |  | 6.20 |
| CC(C)=CCC/C(C)=C/Cc1c(O)c(CC=C(C)C)c2c(c1O)C(=O)C1C=CCC3C(C)(C)OC4(CC=C(C)C(=O)O4)C13O2 (stereo unspecified) | 5.06 |  |
| CC(C)=CCC/C(C)=C/COc1cc(O)c2c(c1CC=C(C)C)O[C@]13C(=C[C@@H]4C[C@H]1C(C)(C)O[C@@]3(CC=C(C)C)C4=O)C2=O | 5.39 |  |
| CO[C@]12C=C3C(=O)c4c(O)c5c(c(CC=C(C)C)c4O[C@@]34[C@@H](C1)C(C)(C)O[C@@]4(C/C=C(/C)CO)C2=O)OC(C)(C)C=C5 | 5.92 |  |
| CO[C@]12C=C3C(=O)c4c(O)c5c(c(CC=C(C)C)c4O[C@@]34[C@@H](C1)C(C)(C)O[C@@]4(C/C=C(/C)C(=O)O)C2=O)O[C@](C)(CCC=C(C)C)C=C5 | 6.03 |  |
| CC(C)=CCC[C@]1(C)C=Cc2c(O)c3c(c(CC=C(C)C)c2O1)O[C@]12C(=C[C@@H]4C[C@H]1C(C)(C)O[C@@]2(C/C=C(/C)C(=O)O)C4=O)C3=O [GAMBOGIC ACID] | 6.15 |  |
